ChEMBL document CHEMBL1121389, “Mono- and diaryl-2-quinuclidinylcarbinols with local anesthetic and antiarrhythmic activity” (1980)

Key:
Canis familiaris [1] = species on record: Canis familiaris; assay: Number of dogs used ouabain induced arrhythmia; type: functional, Canis lupus familiaris
Outline: (§1)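 Dogs anesthetized with pentobarbital 35 mg/kg. Ouabain given iv at 40 μg/kg, then 20 μg/kg 30 min later, then 10 μg/kg every 15 min until ventricular tachycardia persisted. About 20 min after the last ouabain dose, compound given iv over 3 min, starting at 5 mg/kg. Further 5 or 10 mg/kg doses given at 15-min intervals, up to 15 or 20 mg/kg, until sinus rhythm returned. Dogs observed 2 h.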

Canis familiaris [2] = species on record: Canis familiaris; assay: Concentration required to reverse ouabain induced arrhythmia in dogs; type: functional, Canis lupus familiaris; outline: as §1
Canis familiaris [3] = species on record: Canis familiaris; assay: Duration of the reversal of ouabain induced arrhythmia was measured; type: functional, Canis lupus familiaris; outline: as §1
Canis familiaris [4] = assay: Heart rate of the dog was measured after ouabain administration to dogs; type: functional, Canis lupus familiaris; outline: as §1
Canis familiaris [5] = species on record: Canis familiaris; assay: Concentration of ouabain required to induce arrhythmia in dogs; type: functional, Canis lupus familiaris; outline: as §1
Cavia porcellus = assay: Local anesthetic activity using modification of the guinea pig intracutaneous wheal method.; type: functional
Outline: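 Guinea pigs, four per test. Each animal received four intracutaneous injections: propranolol standard at 0.6 and 0.2%, test high dose 0.6-2% and low dose 0.2-0.67%. Wheals marked. Skin pricked with a 23-gauge needle six times inside and six times outside the wheal every 5 min up to 30 min. Activity expressed relative to propranolol with 95% confidence limits.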

Canis familiaris [6] = assay: Heart rate of the dog was measured after drug administration to dogs; type: functional, Canis lupus familiaris; outline: as §1
Canis familiaris [7] = species on record: Canis familiaris; assay: Number of dogs reverted ouabain induced arrhythmia; type: functional, Canis lupus familiaris; outline: as §1
Canis familiaris [8] = species on record: Canis familiaris; assay: Number of dogs reverted in ouabain induced arrhythmia; type: functional, Canis lupus familiaris; outline: as §1
Canis familiaris [9] = species on record: Canis familiaris; assay: Number of dogs used in ouabain induced arrhythmia; type: functional, Canis lupus familiaris; outline: as §1

Row | SMILES | No. of dogs used (Canis familiaris [1]) | Dose (Canis familiaris [2]) | Duration of reversal (Canis familiaris [3]) | Heart rate (Canis familiaris [4]) | Ouabain (Canis familiaris [5]) | Activity (Cavia porcellus) | Heart rate (Canis familiaris [6]) | No. of dogs reverted (Canis familiaris [7]) | No. of dogs reverted (Canis familiaris [8]) | No. of dogs used (Canis familiaris [9])
1 | COc1ccc(Br)cc1C(O)(c1cc(Br)ccc1OC)C1CC2CCN1CC2 (stereo not drawn) | 1 | 10 mg/kg | >120 min | 210 min⁻¹ | 70 µg/kg | 0.92 | 162 min⁻¹ | 1 | – | –
2 | COc1ccc(C(O)(c2ccc(OC)cc2)C2CC3CCN2CC3)cc1 (stereo not drawn) | 1 | 5 mg/kg | 14 min | 240 min⁻¹ | 60 µg/kg | 0.54 | 168 min⁻¹ | 1 | – | –
3 | OC(c1ccco1)(c1ccco1)C1CC2CCN1CC2 (stereo not drawn) | 1 | 15 mg/kg | >120 min | 240 min⁻¹ | 70 µg/kg | 0.27 | 180 min⁻¹ | 1 | – | –
4 | COc1ccc([C@](O)(c2cc(Br)ccc2OC)C2CC3CCN2CC3)cc1 (stereo partly drawn) | 1 | 15 mg/kg | 0 min | 180 min⁻¹ | 100 µg/kg | 1.2 | 160 min⁻¹ | 0 | – | –
5 | OC(c1ccccc1)(c1ccccc1)C1CC2CCN1CC2 (stereo not drawn) | 2 | 5 mg/kg | >120 min | 228 min⁻¹ | 70 µg/kg | 0.85 | 186 min⁻¹ | 2 | – | –
6 | OC(c1ccccc1)(c1nccs1)C1CC2CCN1CC2 (stereo not drawn) | 2 | 6.4 mg/kg | >120 min | 207 min⁻¹ | 75 µg/kg | 0.25 | 150 min⁻¹ | 1 | – | –
7 | O[C@H](c1ccccc1)[C@@H]1CC2CCN1CC2 (relative stereo) | – | – | – | – | – | 0.25 | – | – | – | –
8 | Cn1ccnc1[C@@H](O)[C@@H]1CC2CCN1CC2 (relative stereo) | – | – | – | – | – | 0.61 | – | – | – | –
9 | O[C@H](c1ccncc1)[C@@H]1CC2CCN1CC2 (relative stereo) | – | – | – | – | – | 0.08 | – | – | – | –
10 | O[C@H](c1ccc(Cl)cc1)[C@@H]1CC2CCN1CC2 (relative stereo) | 1 | 15 mg/kg | 0 min | 222 min⁻¹ | 70 µg/kg | 0.43 | 160 min⁻¹ | 0 | – | –
11 | Cc1ccc([C@@H](O)[C@@H]2CC3CCN2CC3)cc1 (relative stereo) | – | – | – | – | – | 0.23 | – | – | – | –
12 | CC(C)(C)[C@@H](O)[C@@H]1CC2CCN1CC2 (relative stereo) | – | – | – | – | – | 0.13 | – | – | – | –
13 | O[C@H](c1ccco1)[C@@H]1CC2CCN1CC2 (relative stereo) | – | – | – | – | – | 0.09 | – | – | – | –
14 | O[C@H](C1=C2C=CC=CC(=CC=C1)C2)[C@@H]1CC2CCN1CC2 (relative stereo) | – | 15 mg/kg | >120 min | 216 min⁻¹ | 70 µg/kg | 0.99 | 156 min⁻¹ | – | 1 | 1
15 | O[C@@H](c1ccccc1)[C@@H]1CC2CCN1CC2 (relative stereo) | – | – | – | – | – | 0.18 | – | – | – | –
16 | O[C@H](c1nccs1)[C@@H]1CC2CCN1CC2 (single isomer, unassigned) | – | – | – | – | – | 0.8 | – | – | – | –
17 | Cc1ccc(C(O)(c2ccc(C)cc2)C2CC3CCN2CC3)cc1 (stereo in doubt; 21) | 3 | 11.7 mg/kg | 85 min | 220 min⁻¹ | 83 µg/kg | 0.86 | 134 min⁻¹ | 3 | – | –
18 | CCN(CC)CC(=O)Nc1c(C)cccc1C [LIDOCAINE] | 5 | 5 mg/kg | 51 min | 223 min⁻¹ | 74 µg/kg | 0.66 | 169 min⁻¹ | 5 | – | –
19 | CC(C)NCC(O)COc1cccc2ccccc12 (stereo not drawn) [PROPRANOLOL] | 5 | 5 mg/kg | 80 min | 211 min⁻¹ | 72 µg/kg | – | 138 min⁻¹ | 5 | – | –
20 | C=C[C@H]1CN2CC[C@H]1C[C@@H]2[C@@H](O)c1ccnc2ccc(OC)cc12 [QUINIDINE] | 13 | 9 mg/kg | 31 min | 211 min⁻¹ | 59 µg/kg | 1.15 | 170 min⁻¹ | 10 | – | –
